Drawing on ChEMBL document CHEMBL3808372, “Identification of quinones as novel PIM1 kinase inhibitors” (Bioorg Med Chem Lett, 2016), this text covers Activity and % of MOE kinase hits for 1 molecule.

SMILES strings stand for the structures.

Test [1] has as its target Mitogen-activated protein kinase 8 (Homo sapiens) (UniProt P45983). Nature of the test: Inhibition of full length human JNK1 assessed as enzyme activity at 10 uM by KINOMEScan assay. Set-up: scale not given: the % may be the effect or the level left. The gist of the method: (§1)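 Competition binding screen on a 100-kinase KINOMEscan panel, compound tested at a single 10 μM concentration. Primary binding read-out expressed as % Ctrl = (test compound signal − positive control signal)/(negative control signal − positive control signal) × 100, with lower values meaning stronger binding.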

For test [2], the target named is ALK tyrosine kinase receptor (Homo sapiens) (UniProt Q9UM73). Nature of the test: Inhibition of human ALK (1088 to 1409 amino acid residues) assessed as enzyme activity at 10 uM by KINOMEScan assay. Set-up: scale not given: the % may be the effect or the level left. The gist of the method: (§2)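 Commercial KINOMEscan binding panel of 100 kinases, test compound at 10 μM. Results are primary-screen binding interactions expressed as % Ctrl = (test compound signal − positive control signal)/(negative control signal − positive control signal) × 100. Lower % Ctrl means stronger binding.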

Test [3] concerns the target Tyrosine-protein kinase receptor UFO (Homo sapiens) (UniProt P30530). Nature of the test: Inhibition of human AXL (497 to 821 amino acid residues) assessed as enzyme activity at 10 uM by KINOMEScan assay expressed in bacterial system assessed as enzyme activity at 10 uM by KINOMEScan assay. More on the design: scale not given: the % may be the effect or the level left. In a few lines: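 Commercial KINOMEscan binding screen across a 100-kinase panel, test compound at 10 μM. Primary-screen binding interactions reported as % Ctrl = (test compound signal − positive control signal)/(negative control signal − positive control signal) × 100. Lower values indicate stronger hits.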

The test system of test [4] is Serine/threonine-protein kinase B-raf (Homo sapiens), P15056 [V600E]. Put plainly: Inhibition of human BRAF V600E mutant (429 to 741 amino acid residues) assessed as enzyme activity at 10 uM by KINOMEScan assay. More on the design: scale not given: the % may be the effect or the level left. The gist of the method: as §1
The target of test [5] is Serine/threonine-protein kinase B-raf (Homo sapiens) (UniProt P15056). Put plainly: Inhibition of human BRAF (429 to 741 amino acid residues) assessed as enzyme activity at 10 uM by KINOMEScan assay. More on the design: scale not given: the % may be the effect or the level left. The gist of the method:
as §1

In test [6] the target is Phosphatidylinositol 4,5-bisphosphate 3-kinase catalytic subunit gamma isoform (Homo sapiens) (UniProt P48736). Put plainly: Inhibition of human PIK3CG (144 to 1102 amino acid residues) assessed as enzyme activity at 10 uM by KINOMEScan assay. More on the design: scale not given: the % may be the effect or the level left. The gist of the method: (§3)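 Single-concentration competition binding screen (KINOMEscan) across a 100-kinase panel at 10 μM. Primary binding read-out is reported as % of control: (test signal − positive-control signal)/(negative-control signal − positive-control signal) × 100. Lower values indicate stronger binding.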

Test [7] has as its target Serine/threonine-protein kinase PLK4 (Homo sapiens) (UniProt O00444). Put plainly: Inhibition of human PLK4 (1 to 273 amino acid residues) assessed as enzyme activity at 10 uM by KINOMEScan assay. More on the design: scale not given: the % may be the effect or the level left. In a few lines:
as §3

The target of test [8] is 3-phosphoinositide-dependent protein kinase 1 (Homo sapiens) (UniProt O15530). Put plainly: Inhibition of full length human PDPK1 expressed in bacterial system assessed as enzyme activity at 10 uM by KINOMEScan assay. Set-up: scale not given: the % may be the effect or the level left. In a few lines: as §1
The target in test [9] is Cyclin-dependent kinase 11B (Homo sapiens) (UniProt P21127). Put plainly: Inhibition of human CDK11 (1 to 360 amino acid residues) assessed as enzyme activity at 10 uM by KINOMEScan assay expressed in bacterial system assessed as enzyme activity at 10 uM by KINOMEScan assay. More on the design: scale not given: the % may be the effect or the level left. The gist of the method:
as §2

In test [10] the target is Macrophage colony-stimulating factor 1 receptor (Homo sapiens) (UniProt P07333). Put plainly: Inhibition of human CSF1R (564 to 939 amino acid residues) assessed as enzyme activity at 10 uM by KINOMEScan assay expressed in bacterial system assessed as enzyme activity at 10 uM by KINOMEScan assay. More on the design: scale not given: the % may be the effect or the level left. The gist of the method:
as §1

Test [11] has as its system Tyrosine-protein kinase ABL1 (Homo sapiens), P00519 [T315I]. Put plainly: Inhibition of human ABL1 kinase T315I mutant phosphorylation (229 to 512 amino acid residues) assessed as enzyme activity at 10 uM by KINOMEScan assay. Set-up: scale not given: the % may be the effect or the level left. In a few lines:
as §1

The target of test [12] is Serine/threonine-protein kinase STK11 (Homo sapiens) (UniProt Q15831). Nature of the test: Inhibition of full length human LKB1 expressed in bacterial system assessed as enzyme activity at 10 uM by KINOMEScan assay. Set-up: scale not given: the % may be the effect or the level left. The gist of the method: as §2
In test [13] the target is Fibroblast growth factor receptor 3 (Homo sapiens) (UniProt P22607). Put plainly: Inhibition of human FGFR3 (442 to 771 amino acid residues) assessed as enzyme activity at 10 uM by KINOMEScan assay expressed in bacterial system assessed as enzyme activity at 10 uM by KINOMEScan assay. Set-up: scale not given: the % may be the effect or the level left. In a few lines:
as §1

Test [14] addresses Cyclin-dependent kinase 7 (Homo sapiens) (UniProt P50613). Put plainly: Inhibition of full length human CDK7 assessed as enzyme activity at 10 uM by KINOMEScan assay. More on the design: scale not given: the % may be the effect or the level left. In a few lines:
as §1

Test [15] deals with TGF-beta receptor type-1 (Homo sapiens) (UniProt P36897). Nature of the test: Inhibition of human TGFBR1 (179 to 503 amino acid residues) expressed in bacterial system assessed as enzyme activity at 10 uM by KINOMEScan assay. Set-up: scale not given: the % may be the effect or the level left. In a few lines:
as §2

Test [16] deals with Serine/threonine-protein kinase pim-2 (Homo sapiens) (UniProt Q9P1W9). Put plainly: Inhibition of PIM2 (unknown origin).
In test [17] the target is cAMP-dependent protein kinase catalytic subunit alpha (Homo sapiens) (UniProt P17612). Nature of the test: Inhibition of human PKAC-alpha (10 to 351 amino acid residues) expressed in bacterial system assessed as enzyme activity at 10 uM by KINOMEScan assay. More on the design: scale not given: the % may be the effect or the level left. In a few lines: as §3
Test [18] concerns the target Dual specificity mitogen-activated protein kinase kinase 1 (Homo sapiens) (UniProt Q02750). Put plainly: Inhibition of full length human MEK1 assessed as enzyme activity at 10 uM by KINOMEScan assay. Set-up: scale not given: the % may be the effect or the level left. In a few lines: as §1
Test [19] concerns the target Tyrosine-protein kinase ZAP-70 (Homo sapiens) (UniProt P43403). Nature of the test: Inhibition of human ZAP70 (20 to 299 amino acid residues) assessed as enzyme activity at 10 uM by KINOMEScan assay. Set-up: scale not given: the % may be the effect or the level left. The gist of the method: as §2
For test [20], the target named is Tyrosine-protein kinase JAK3 (Homo sapiens) (UniProt P52333). Put plainly: Inhibition of human JAK3 JH1 catalytic domain (781 to 1124 amino acid residues) assessed as enzyme activity at 10 uM by KINOMEScan assay. More on the design: scale not given: the % may be the effect or the level left. In a few lines: as §1
Test [21] has as its target MAP kinase-interacting serine/threonine-protein kinase 2 (Homo sapiens) (UniProt Q9HBH9). Put plainly: Inhibition of human MKNK2 (63 to 388 amino acid residues) assessed as enzyme activity at 10 uM by KINOMEScan assay. Set-up: scale not given: the % may be the effect or the level left. In a few lines: as §1
For test [22], the target named is MAP kinase-activated protein kinase 2 (Homo sapiens) (UniProt P49137). Put plainly: Inhibition of human MAPKAPK2 (48 to 345 amino acid residues) expressed in bacterial system assessed as enzyme activity at 10 uM by KINOMEScan assay. Set-up: scale not given: the % may be the effect or the level left. In a few lines:
as §1

Test [23] has as its target Dual specificity tyrosine-phosphorylation-regulated kinase 1B (Homo sapiens) (UniProt Q9Y463). Nature of the test: Inhibition of full length human DYRK1B expressed in bacterial system assessed as enzyme activity at 10 uM by KINOMEScan assay. Set-up: scale not given: the % may be the effect or the level left. The gist of the method:
as §1

Test [24] deals with Angiopoietin-1 receptor (Homo sapiens) (UniProt Q02763). Nature of the test: Inhibition of human TIE2 (804 to 1112 amino acid residues) expressed in bacterial system assessed as enzyme activity at 10 uM by KINOMEScan assay. Set-up: scale not given: the % may be the effect or the level left. In a few lines:
as §3

Sequence of Tyrosine-protein kinase ZAP-70 (Homo sapiens) (P43403 whole entry, the tested form may be a part): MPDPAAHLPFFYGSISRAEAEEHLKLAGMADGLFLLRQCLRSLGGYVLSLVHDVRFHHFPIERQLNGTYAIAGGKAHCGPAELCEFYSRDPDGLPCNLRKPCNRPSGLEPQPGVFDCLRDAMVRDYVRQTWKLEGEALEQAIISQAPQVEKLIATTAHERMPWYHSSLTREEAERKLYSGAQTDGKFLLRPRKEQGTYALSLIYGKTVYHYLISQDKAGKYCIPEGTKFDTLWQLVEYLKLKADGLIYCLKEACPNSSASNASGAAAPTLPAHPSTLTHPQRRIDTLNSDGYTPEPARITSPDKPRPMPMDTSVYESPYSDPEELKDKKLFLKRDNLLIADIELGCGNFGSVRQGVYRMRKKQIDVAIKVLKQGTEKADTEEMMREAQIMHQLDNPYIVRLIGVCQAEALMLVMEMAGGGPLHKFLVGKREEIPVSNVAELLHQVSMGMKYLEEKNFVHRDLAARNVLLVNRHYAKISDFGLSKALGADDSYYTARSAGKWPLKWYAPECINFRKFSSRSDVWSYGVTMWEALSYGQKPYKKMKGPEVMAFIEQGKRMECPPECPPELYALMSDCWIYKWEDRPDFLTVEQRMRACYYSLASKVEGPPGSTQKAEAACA
Sequence of Macrophage colony-stimulating factor 1 receptor (Homo sapiens) (P07333 whole entry, the tested form may be a part): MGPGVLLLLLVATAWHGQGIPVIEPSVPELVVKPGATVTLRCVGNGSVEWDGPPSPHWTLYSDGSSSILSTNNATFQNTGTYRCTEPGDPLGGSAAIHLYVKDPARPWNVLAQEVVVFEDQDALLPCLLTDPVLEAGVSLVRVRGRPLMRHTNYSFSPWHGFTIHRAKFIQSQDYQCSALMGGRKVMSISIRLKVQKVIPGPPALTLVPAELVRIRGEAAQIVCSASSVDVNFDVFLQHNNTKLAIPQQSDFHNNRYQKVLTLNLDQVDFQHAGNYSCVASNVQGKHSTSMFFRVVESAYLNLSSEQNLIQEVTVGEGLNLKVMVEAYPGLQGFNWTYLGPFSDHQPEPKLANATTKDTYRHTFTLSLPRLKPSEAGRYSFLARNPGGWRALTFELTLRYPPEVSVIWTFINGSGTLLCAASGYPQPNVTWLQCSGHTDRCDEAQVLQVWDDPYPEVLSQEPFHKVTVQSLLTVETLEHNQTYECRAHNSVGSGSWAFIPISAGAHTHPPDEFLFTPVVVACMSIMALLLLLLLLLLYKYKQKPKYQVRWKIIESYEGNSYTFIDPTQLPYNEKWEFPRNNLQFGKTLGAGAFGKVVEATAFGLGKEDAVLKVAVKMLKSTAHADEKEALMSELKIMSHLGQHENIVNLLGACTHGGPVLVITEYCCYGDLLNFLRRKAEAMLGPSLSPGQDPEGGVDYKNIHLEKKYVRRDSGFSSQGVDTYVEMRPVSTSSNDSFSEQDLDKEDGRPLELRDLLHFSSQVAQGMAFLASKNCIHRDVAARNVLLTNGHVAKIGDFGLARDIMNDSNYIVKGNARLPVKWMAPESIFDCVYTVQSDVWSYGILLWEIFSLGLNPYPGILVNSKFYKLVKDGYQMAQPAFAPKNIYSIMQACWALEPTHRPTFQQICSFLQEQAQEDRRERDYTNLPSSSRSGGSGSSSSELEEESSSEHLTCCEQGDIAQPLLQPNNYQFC
Sequence of Angiopoietin-1 receptor (Homo sapiens) (Q02763 whole entry, the tested form may be a part): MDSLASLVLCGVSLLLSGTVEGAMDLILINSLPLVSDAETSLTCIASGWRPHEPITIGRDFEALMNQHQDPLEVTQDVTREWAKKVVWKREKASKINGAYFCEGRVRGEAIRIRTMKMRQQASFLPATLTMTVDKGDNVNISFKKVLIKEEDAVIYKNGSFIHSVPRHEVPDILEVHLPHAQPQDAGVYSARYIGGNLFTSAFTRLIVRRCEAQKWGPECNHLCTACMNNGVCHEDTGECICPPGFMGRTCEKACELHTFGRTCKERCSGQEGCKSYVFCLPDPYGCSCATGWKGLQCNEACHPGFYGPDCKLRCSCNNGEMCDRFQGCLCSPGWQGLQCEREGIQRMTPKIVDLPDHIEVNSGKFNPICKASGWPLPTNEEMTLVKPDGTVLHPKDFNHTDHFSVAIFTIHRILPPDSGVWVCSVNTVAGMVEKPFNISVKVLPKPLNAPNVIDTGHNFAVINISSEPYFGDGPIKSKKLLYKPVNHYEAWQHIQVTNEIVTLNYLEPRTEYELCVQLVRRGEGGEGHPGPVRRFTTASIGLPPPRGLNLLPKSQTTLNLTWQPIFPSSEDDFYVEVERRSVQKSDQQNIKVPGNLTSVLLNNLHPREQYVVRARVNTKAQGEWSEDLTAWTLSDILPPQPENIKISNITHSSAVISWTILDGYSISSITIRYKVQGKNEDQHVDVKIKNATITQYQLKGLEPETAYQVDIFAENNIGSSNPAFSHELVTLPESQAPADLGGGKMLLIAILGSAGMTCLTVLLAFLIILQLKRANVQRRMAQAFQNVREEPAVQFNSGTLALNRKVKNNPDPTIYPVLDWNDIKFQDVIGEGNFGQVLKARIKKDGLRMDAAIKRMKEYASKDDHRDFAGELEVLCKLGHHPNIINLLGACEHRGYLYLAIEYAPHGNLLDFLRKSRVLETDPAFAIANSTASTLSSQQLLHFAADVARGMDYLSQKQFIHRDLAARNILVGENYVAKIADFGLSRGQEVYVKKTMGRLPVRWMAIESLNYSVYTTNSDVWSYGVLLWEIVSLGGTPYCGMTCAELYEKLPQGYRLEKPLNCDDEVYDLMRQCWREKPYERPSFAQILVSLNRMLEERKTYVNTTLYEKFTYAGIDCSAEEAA
Sequence of Serine/threonine-protein kinase B-raf (Homo sapiens) (P15056 whole entry, the tested form may be a part): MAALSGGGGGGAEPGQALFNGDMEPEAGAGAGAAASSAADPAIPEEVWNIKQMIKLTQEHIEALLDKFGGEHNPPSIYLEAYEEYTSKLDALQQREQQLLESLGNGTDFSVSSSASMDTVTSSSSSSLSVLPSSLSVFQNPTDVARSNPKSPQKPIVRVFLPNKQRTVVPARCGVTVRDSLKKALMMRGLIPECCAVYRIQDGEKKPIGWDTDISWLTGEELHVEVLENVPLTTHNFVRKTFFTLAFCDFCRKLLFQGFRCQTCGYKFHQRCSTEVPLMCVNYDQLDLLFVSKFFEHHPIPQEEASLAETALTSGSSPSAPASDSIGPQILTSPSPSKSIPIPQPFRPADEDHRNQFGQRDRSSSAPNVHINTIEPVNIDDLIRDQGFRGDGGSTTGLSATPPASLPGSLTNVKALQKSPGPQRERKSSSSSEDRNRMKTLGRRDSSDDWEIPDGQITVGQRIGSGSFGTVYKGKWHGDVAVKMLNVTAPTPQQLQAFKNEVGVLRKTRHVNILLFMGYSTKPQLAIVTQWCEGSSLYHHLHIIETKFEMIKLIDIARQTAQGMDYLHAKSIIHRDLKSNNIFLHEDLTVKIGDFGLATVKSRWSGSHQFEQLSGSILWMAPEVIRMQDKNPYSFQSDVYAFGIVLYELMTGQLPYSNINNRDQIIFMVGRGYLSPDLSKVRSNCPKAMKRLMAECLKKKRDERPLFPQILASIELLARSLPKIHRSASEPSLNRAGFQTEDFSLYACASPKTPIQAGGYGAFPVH
Sequence of Mitogen-activated protein kinase 8 (Homo sapiens) (P45983 whole entry): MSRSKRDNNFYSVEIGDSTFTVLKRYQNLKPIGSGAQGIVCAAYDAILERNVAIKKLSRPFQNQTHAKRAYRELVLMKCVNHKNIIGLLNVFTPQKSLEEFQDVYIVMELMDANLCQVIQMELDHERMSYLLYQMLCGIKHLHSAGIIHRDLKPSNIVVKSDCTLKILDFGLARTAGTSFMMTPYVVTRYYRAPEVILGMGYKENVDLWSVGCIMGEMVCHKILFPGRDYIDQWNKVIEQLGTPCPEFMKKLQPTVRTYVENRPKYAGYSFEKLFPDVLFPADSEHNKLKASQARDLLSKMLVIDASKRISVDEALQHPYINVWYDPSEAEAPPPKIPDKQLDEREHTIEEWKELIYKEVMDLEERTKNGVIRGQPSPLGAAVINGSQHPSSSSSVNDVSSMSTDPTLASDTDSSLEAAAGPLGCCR
Sequence of 3-phosphoinositide-dependent protein kinase 1 (Homo sapiens) (O15530 whole entry, the tested form may be a part): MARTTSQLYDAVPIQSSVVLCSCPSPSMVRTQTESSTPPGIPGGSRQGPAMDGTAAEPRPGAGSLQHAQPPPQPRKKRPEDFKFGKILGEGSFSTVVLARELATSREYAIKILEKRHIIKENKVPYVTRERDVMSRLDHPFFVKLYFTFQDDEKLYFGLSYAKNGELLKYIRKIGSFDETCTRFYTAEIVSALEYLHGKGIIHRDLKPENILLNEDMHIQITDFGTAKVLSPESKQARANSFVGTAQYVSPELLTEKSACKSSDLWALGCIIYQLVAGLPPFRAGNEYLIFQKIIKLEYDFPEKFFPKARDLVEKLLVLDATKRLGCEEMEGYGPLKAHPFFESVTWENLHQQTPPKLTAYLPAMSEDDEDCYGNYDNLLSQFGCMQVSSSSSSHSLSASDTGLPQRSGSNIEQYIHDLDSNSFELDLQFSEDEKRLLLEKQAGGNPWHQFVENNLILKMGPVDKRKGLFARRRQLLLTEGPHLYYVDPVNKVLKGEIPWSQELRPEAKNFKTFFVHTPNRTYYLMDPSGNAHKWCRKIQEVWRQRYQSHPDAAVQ
Sequence of Serine/threonine-protein kinase pim-2 (Homo sapiens) (Q9P1W9 whole entry, looked up, the tested form may be a part): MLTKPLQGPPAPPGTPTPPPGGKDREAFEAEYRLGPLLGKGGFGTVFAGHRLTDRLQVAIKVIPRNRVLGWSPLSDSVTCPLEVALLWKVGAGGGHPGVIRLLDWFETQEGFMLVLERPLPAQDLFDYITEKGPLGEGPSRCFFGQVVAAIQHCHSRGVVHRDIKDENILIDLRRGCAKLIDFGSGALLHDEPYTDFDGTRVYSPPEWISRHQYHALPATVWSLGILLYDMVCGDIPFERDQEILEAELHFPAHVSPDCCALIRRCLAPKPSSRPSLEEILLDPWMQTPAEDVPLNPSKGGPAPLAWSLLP
Sequence of Serine/threonine-protein kinase B-raf (Homo sapiens), P15056 [V600E] (P15056 whole entry V600E, the tested form may be a part): as the sequence (P15056 whole entry, the tested form may be a part) above, with V600E counted along it

Take `O=C1C2=C(C(=O)c3c(O)ccc(O)c31)[C@@H](O)[C@@H](O)[C@@H](O)C2`: the Activity in [1] came out at 96%; in test [2] it was 100%; in test [3], 100%; in test [4] it was 70%; in test [5] it was 87%; in test [6], 68%. Also, the Activity in test [7] stood at 89%; in test [8], 87%; in test [9] it was 86%; in [10] it was 77%; in [11], 95%; in test [12], 100%. Besides, the Activity was determined as 93% in test [13]; 88% in test [14]; 100% in test [15]; 84% in test [17]; 92% in test [18]; 100% in test [19]. Moreover, the Activity in [20] worked out at 61%; in test [21], 98%; in test [22] it was 93%; in test [23], 53%; in [24] it was 89%. This molecule showed a % of MOE kinase hits in [16] of 29%.
